Six compounds from ChEMBL document CHEMBL1151210, “Antioxidative constituents from the leaves of Hypericum styphelioides” (J Nat Prod, 2004) can be followed below.

A short description of experiment [1]: Antioxidant activity assessed as trolox equivalent of free radical scavenging activity by chemiluminescence assay. The class given is functional. The gist of the method: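 Measures inhibition of p-iodophenol-enhanced chemiluminescence from a horseradish peroxidase/perborate/luminol system. Signal reagent was made by dissolving tablets (luminol, p-iodophenol enhancer, perborate oxidant) in assay buffer. Trolox served as reference antioxidant, and activity is expressed in Trolox-equivalent mM.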

The nature of experiment [2]: Antioxidant activity assessed as trolox equivalent of ABTS radical scavenging activity by spectrophotometry. The class given is functional. The gist of the method:
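ABTS radical monocation, preformed, scavenging read spectrophotometrically. Samples were diluted in MeOH to 0.3, 0.5, 1.0, 1.5 and 2.0 mM. 10 µL of sample or Trolox standard was added to 1.0 mL diluted ABTS, with MeOH as control. % inhibition of A734 vs control was taken 1 min after mixing, in triplicate. Value = Trolox concentration matching the inhibition of 1 mM compound.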

As to `CC(C)=CCC/C(C)=C/Cc1c(O)cc(O)c(C(=O)CC(C)C)c1O`, the Activity in experiment [1] was 0.96 mM; in experiment [2], 1.1 mM.
For `C[C@@H]1O[C@@H](OC[C@H]2O[C@@H](Oc3c(-c4ccc(O)c(O)c4)oc4cc(O)cc(O)c4c3=O)[C@H](O)[C@@H](O)[C@@H]2O)[C@H](O)[C@H](O)[C@H]1O`, the Activity in experiment [1] worked out at 2.54 mM; in experiment [2] it was 2.78 mM.
In the same order, the values of `C=C(C)[C@H]1C[C@H](c2c(O)cc3oc4c(O)cccc4c(=O)c3c2O)C(C)(C)C1` are 1.94 mM and 2.92 mM.
`O=c1c(O)c(-c2ccc(O)c(O)c2)oc2cc(O)cc(O)c12`: the figures for the Activity in experiment [1] and in experiment [2] were 3.09 mM and 3.33 mM, respectively.
Turning to `C=C(C)[C@H]1C[C@H](c2c(O)cc3oc4c(O)c(O)ccc4c(=O)c3c2O)C(C)(C)C1`, the figures for the Activity in experiment [1] and in experiment [2] were 1.78 mM and 2.75 mM, respectively.
As for `O=C(c1ccccc1)c1cc(O)c([C@@H]2O[C@H](CO)[C@@H](O)[C@H](O)[C@H]2O)c(O)c1`, the Activity amounted to 1.24 mM in experiment [1] and 1.93 mM in experiment [2].
